Measured values: article PMC3270411 (Chemistry & biology, 2012)

What was measured:
AurA,AurB,AurC = experiment: KiNativ cellular kinase profiling; type: cell-based; conditions: A375 cells, 1 μM, 3 hours, labeling site ATP Loop
MET(M250T) = MET(M250T) (Homo sapiens, UniProt P08581, M1250T); experiment: enzymatic kinase assay on potential off-target; type: biochemical
KIT(V559D,T670I) = KIT(V559D,T670I) (Homo sapiens, UniProt P10721, T670I/V559D); experiment: KinomeScan dissociation constant; type: binding
IRAK1 [1] = target: T1, IRAK1 (Homo sapiens, UniProt P51617); experiment: enzymatic kinase assay on potential off-target; type: biochemical; conditions: IC50 (nM) (enzymatic) IRAK1
[2] = test system: panel of 442 distinct kinases; experiment: KINOMEscan kinase-binding panel
JNK3 = JNK3 (Homo sapiens, UniProt P53779); experiment: intact protein mass spectrometry of inhibitor-labeled JNK3; type: binding; conditions: incubation with JNK3, electrospray mass spectrometry
KIT(L576P) = KIT(L576P) (Homo sapiens, UniProt P10721, L576P); experiment: KinomeScan dissociation constant; type: binding
IRAK1 [3] = target: T1, IRAK1; experiment: follow-up IC50 determination after enzymatic panel; type: biochemical
ERK8 = ERK8 (Homo sapiens, UniProt Q8TD08); experiment: follow-up IC50 determination after enzymatic panel; type: biochemical
NUAK1 = NUAK1 (Homo sapiens, UniProt O60285); experiment: follow-up IC50 determination after enzymatic panel; type: biochemical
[4] = test system: potential additional kinase targets; experiment: follow-up biochemical and binding assays on potent binding targets; conditions: enzymatic assay or dissociation constant follow-up
DNAPK = DNAPK (Homo sapiens, UniProt P78527); experiment: KiNativ cellular kinase profiling; type: cell-based; conditions: A375 cells, 1 μM, 3 hours, labeling site ATP
PIP4K2C = target: T2, PIP4K2C (Homo sapiens, UniProt Q8TBX8); experiment: KiNativ cellular kinase profiling; type: cell-based; conditions: A375 cells, 1 μM, 3 hours, labeling site ATP
T2 sequence (Q8TBX8 1-421): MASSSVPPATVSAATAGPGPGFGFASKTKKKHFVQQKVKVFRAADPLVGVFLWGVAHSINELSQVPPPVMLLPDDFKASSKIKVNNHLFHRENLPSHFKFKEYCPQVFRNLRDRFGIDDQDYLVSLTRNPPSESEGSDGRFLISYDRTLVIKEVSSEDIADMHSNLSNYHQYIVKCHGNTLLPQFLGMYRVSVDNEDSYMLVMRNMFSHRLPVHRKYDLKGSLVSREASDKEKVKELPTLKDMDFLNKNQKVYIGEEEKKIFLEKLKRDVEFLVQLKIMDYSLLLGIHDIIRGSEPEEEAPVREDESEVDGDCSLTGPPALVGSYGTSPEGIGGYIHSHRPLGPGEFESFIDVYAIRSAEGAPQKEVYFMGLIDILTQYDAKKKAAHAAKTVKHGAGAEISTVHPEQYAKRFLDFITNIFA

PIK3C3 = PIK3C3 (Homo sapiens, UniProt Q8NEB9); experiment: KiNativ cellular kinase profiling; type: cell-based; conditions: A375 cells, 1 μM, 3 hours, PIK3C3, labeling site ATP
p38a = p38a (Homo sapiens, UniProt Q16539); experiment: KiNativ cellular kinase profiling; type: cell-based; conditions: A375 cells, 1 μM, 3 hours
JNK = experiment: pulse-chase ATP-biotin binding kinetics assay in A375 cells; type: cell-based; conditions: same pulse-chase protocol
Procedure, shortened: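 A375 cells treated with 1 μM test compound for 1–5 h, then washed three times in PBS. Lysed in NP-40/CHAPS buffer for 30 min at 4°C, cleared, and gel-filtered into HEPES kinase buffer (about 5–15 mg/ml protein). Lysate labelled with 5 μM ATP-biotin probe for 1 h, reduced with DTT, alkylated with iodoacetamide, and pulled down on streptavidin for 2 h. Read-out: SDS-PAGE and JNK immunoblot.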

[5] = test system: c-Jun phosphorylation in HeLa and A375 cells; experiment: cellular c-Jun phosphorylation, statements for both assay formats; type: cell-based; conditions: relative to JNK-IN-5

Chain of PIK3C3 (Q8NEB9 whole entry): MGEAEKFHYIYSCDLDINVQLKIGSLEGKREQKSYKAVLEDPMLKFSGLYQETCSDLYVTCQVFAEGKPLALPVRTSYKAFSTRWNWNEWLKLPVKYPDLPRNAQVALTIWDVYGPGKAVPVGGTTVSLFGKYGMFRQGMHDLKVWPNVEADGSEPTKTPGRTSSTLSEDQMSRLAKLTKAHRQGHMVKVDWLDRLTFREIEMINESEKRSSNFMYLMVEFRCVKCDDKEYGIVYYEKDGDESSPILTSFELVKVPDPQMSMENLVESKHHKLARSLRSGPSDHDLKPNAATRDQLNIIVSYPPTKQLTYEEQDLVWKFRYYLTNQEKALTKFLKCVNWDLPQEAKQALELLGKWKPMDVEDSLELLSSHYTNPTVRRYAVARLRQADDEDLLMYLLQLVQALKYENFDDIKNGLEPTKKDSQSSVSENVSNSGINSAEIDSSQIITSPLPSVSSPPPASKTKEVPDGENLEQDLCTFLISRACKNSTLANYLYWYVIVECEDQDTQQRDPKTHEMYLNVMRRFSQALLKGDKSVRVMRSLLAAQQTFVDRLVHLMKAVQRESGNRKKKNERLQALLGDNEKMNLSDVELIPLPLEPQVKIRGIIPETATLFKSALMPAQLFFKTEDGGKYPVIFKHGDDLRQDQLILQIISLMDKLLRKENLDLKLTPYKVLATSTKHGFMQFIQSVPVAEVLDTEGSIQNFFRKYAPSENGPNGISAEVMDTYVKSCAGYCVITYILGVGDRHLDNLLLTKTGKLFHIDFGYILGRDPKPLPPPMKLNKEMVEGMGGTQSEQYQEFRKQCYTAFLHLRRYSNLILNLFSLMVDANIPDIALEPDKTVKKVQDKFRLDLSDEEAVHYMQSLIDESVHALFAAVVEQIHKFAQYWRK
Chain of DNAPK (P78527 whole entry): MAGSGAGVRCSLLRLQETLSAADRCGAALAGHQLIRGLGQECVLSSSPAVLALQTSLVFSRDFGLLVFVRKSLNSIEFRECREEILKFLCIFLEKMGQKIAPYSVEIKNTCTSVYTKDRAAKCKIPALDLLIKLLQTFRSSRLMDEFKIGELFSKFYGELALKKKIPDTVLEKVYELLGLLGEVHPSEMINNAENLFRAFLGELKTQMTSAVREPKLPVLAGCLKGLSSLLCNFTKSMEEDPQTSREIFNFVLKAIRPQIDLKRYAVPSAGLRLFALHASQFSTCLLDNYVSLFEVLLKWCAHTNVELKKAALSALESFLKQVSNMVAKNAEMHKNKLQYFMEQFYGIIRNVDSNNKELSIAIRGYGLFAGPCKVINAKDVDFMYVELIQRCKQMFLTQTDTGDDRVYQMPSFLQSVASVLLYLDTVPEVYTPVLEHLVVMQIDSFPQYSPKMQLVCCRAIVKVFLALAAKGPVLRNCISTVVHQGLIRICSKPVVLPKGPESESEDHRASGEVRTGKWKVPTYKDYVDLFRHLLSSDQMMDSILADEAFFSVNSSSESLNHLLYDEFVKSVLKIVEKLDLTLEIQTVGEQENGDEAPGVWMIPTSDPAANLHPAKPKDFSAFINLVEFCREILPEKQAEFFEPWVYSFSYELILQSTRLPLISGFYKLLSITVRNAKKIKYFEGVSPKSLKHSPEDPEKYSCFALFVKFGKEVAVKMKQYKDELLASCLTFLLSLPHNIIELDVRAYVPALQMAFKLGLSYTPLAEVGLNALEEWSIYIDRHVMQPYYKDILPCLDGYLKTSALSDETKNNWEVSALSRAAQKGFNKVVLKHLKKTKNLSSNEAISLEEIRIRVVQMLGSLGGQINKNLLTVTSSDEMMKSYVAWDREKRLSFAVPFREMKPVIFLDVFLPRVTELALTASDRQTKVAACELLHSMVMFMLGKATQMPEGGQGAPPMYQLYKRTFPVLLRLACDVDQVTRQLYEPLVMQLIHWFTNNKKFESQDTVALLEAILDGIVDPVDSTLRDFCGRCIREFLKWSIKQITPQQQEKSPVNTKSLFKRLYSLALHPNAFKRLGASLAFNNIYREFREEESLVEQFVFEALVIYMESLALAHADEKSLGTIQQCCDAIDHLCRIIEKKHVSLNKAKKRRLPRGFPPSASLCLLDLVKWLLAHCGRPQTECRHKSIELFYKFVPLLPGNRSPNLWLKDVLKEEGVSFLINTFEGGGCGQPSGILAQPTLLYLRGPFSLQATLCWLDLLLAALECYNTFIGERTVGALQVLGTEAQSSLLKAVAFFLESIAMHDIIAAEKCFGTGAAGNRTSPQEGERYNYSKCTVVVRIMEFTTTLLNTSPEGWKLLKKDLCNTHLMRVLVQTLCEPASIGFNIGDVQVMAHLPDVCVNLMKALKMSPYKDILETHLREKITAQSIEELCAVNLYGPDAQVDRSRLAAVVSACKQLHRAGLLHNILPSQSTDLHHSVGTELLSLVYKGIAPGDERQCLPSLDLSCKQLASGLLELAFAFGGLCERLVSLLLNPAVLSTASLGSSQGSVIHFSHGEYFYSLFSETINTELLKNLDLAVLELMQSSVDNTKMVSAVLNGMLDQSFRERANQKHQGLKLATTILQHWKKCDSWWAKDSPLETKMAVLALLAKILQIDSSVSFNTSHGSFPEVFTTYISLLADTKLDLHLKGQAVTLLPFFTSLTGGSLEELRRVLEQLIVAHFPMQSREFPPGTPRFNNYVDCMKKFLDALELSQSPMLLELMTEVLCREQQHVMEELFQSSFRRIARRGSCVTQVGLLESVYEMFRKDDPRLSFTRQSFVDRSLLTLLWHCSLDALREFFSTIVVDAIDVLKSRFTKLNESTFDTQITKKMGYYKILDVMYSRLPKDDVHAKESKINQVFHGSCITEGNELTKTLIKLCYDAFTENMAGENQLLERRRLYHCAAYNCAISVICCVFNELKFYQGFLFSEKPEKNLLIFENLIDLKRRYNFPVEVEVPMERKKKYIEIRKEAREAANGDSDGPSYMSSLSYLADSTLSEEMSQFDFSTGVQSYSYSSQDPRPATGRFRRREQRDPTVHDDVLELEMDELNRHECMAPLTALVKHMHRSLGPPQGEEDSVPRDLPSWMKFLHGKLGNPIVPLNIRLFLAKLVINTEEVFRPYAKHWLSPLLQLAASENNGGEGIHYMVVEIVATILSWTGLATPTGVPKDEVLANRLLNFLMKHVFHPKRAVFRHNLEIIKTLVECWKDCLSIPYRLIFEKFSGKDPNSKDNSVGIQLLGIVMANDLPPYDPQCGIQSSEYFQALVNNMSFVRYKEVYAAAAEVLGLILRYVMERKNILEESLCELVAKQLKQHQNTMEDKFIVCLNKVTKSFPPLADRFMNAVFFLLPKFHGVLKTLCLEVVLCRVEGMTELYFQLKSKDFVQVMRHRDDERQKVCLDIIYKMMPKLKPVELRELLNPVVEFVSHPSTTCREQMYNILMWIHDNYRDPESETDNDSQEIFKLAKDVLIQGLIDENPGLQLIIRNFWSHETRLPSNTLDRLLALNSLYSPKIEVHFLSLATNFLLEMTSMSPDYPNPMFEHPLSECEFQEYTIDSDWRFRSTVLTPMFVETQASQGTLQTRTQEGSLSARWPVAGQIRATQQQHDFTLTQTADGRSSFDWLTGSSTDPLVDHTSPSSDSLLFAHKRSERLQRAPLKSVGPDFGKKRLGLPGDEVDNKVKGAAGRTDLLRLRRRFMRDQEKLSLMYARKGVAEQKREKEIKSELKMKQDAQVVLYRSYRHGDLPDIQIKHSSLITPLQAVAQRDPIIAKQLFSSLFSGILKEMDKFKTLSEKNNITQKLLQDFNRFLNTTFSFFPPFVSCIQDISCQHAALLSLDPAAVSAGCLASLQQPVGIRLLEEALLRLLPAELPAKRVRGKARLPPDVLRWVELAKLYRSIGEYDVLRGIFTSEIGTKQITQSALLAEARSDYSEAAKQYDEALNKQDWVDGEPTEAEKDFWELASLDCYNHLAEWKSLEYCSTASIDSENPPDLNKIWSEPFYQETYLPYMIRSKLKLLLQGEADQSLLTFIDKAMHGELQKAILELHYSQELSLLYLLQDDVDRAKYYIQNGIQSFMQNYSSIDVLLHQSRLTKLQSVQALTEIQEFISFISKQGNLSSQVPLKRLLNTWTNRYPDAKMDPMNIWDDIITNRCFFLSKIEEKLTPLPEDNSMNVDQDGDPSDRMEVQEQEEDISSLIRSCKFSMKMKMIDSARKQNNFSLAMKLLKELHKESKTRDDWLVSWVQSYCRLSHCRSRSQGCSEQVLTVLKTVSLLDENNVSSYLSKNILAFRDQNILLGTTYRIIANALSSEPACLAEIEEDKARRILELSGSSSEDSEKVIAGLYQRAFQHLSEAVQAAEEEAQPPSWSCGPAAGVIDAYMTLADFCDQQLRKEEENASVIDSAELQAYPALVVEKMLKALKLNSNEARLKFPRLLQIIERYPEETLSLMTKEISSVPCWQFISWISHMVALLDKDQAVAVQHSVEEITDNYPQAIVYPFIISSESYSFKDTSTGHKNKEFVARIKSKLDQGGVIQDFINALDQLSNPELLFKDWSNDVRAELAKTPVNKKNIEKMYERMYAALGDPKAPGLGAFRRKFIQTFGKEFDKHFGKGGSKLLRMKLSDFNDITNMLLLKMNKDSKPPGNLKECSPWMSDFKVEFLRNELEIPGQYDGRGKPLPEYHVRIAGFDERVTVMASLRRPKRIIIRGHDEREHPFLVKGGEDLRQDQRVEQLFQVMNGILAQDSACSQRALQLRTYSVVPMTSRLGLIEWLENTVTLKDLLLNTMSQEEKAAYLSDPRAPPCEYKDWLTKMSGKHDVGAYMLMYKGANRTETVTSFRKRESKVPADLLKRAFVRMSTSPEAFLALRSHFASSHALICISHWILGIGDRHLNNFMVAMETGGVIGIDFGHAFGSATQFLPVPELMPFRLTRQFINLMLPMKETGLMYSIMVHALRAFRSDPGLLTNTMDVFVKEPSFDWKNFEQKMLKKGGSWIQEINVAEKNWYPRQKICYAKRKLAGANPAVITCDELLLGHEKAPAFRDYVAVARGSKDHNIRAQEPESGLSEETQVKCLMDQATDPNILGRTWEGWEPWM

| SMILES | Percent inhibition of kinase labeling by ATP-biotin (AurA,AurB,AurC) | Percent inhibition of kinase labeling by ATP-biotin (DNAPK; first of two table lines) | Percent inhibition of kinase labeling by ATP-biotin (DNAPK; second of two table lines) | Percent inhibition of kinase labeling by ATP-biotin (PIP4K2C; first of two table lines) | Percent inhibition of kinase labeling by ATP-biotin (PIP4K2C; second of two table lines) | Percent inhibition of kinase labeling by ATP-biotin (PIK3C3; first of two table lines) | Percent inhibition of kinase labeling by ATP-biotin (PIK3C3; second of two table lines) | Percent inhibition of kinase labeling by ATP-biotin (p38a; labeling site Lys2) | Percent inhibition of kinase labeling by ATP-biotin (p38a; labeling site Other) | other results |
| --- | --- | --- | --- | --- | --- | --- | --- | --- | --- | --- |
| Cc1cc(NC(=O)c2cccc(NC(=O)/C=C/CN(C)C)c2)ccc1Nc1nccc(-c2cccnc2)n1 [JNK-IN-8] | −11.3% |  |  |  |  |  |  |  |  | IC50 (MET(M250T)): > 10000 nM; Kd (KIT(V559D,T670I)): 56 nM |
| CN(C)C/C=C/C(=O)Nc1cccc(C(=O)Nc2ccc(Nc3nccc(-c4c(-c5ccccc5)nn5ccccc45)n3)cc2)c1 [JNK-IN-11] | 53.8% |  |  |  |  |  |  |  |  |  |
| CN(C)C/C=C/C(=O)Nc1cccc(C(=O)Nc2ccc(Nc3nccc(-c4cccnc4)n3)cc2)c1 [JNK-IN-7] | 19.1% |  |  |  |  |  |  |  |  | IC50 (IRAK1 [1]): ~10 nM; number of kinases with binding inhibition of 95% or more ([2]; 1.0 μM): approximately 14 kinases; covalent modification of JNK3 (mass spectrometry) (JNK3): addition of a single molecule of inhibitor to the protein and labeling of Cys154; Kd (KIT(L576P)): 40 nM; IC50 (IRAK1 [3]): < 200 nM; IC50 (ERK8): < 200 nM; IC50 (NUAK1): < 200 nM; number of additional kinases with Kd or IC50 of 100 nM or less [4]: eight |
| CN(C)C/C=C/C(=O)Nc1cccc(C(=O)Nc2ccc(Nc3nccc(/C(C#N)=C4\Nc5ccccc5S4)n3)cc2)c1 [JNK-IN-12] | −20.9% | −65.4% | −80.7% | 43.9% | 42.6% | 7.5% | −0.5% | −28% | −13.8% | S (10) score (ratio number of kinases inhibited more than 90 percent) ([2]; screening concentration 1 μM): 0.025 |
| CCC(=O)Nc1cccc(C(=O)Nc2ccc(Nc3nccc(-c4cccnc4)n3)cc2)c1 [JNK-IN-6] | 4.9% | 51.1% | 31.7% | −4.7% | 35.7% | 26.5% | 3.1% | 32.6% | 12.4% | protection of JNK from labeling by ATP-biotin (JNK): incapable of protecting JNK from labeling by ATP-biotin; fold loss in potency / fold higher IC50 for cellular JNK inhibition [5]: 50 fold |
